In ChEMBL document CHEMBL1149300, “Novel retinoic acid metabolism blocking agents endowed with multiple biological activities are efficient growth inhibitors of human breast and prostate cancer cells in vitro and a human breast tumor xenograft in nude mice” (J Med Chem, 2004):

What was measured:
[1] = Inhibition of ATRA hydroxylase in Syrian golden hamster liver microsome assessed ATRA metabolism using [11.12-3H]-ATRA; type: microsomes, Mesocricetus auratus
Procedure, shortened: (§1)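 Microsomes from male Syrian golden hamster liver, or from T47D cells pretreated with 1 µM ATRA. Incubation in 0.1 M phosphate buffer pH 7.4 with NADPH, MgCl2 and BSA, inhibitor in DMSO; 3 min preincubation at 37 °C, then [11,12-3H]-ATRA for 30 min at 37 °C under oxygen. Ethyl acetate extraction, reverse-phase HPLC with radiometric detection; percent polar metabolites; IC50 from dose-response curves.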

Cytochrome P450 26A1 [2] = molecular target: T1, Cytochrome P450 26A1 (Homo sapiens, UniProt O43174); assay: Inhibition of ATRA-induced CYP26 in human MCF7 cells assessed ATRA as metabolism using [11.12-3H]-ATRA; type: functional, cell-based
T1 sequence (O43174 whole entry): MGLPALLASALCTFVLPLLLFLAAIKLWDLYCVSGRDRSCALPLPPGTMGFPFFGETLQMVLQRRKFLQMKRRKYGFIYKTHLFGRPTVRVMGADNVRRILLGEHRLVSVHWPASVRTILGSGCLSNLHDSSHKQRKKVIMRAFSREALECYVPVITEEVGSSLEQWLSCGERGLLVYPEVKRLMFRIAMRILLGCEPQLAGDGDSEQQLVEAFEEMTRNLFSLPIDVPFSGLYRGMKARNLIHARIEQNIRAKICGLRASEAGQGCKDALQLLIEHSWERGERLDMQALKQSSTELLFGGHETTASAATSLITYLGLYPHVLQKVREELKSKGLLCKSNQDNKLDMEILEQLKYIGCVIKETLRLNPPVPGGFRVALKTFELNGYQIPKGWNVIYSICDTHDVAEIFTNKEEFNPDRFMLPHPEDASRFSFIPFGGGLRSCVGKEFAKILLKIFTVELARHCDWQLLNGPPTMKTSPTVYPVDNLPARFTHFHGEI
Procedure, shortened: (§2)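 MCF-7 or T47D cells (1 × 10^6 per well) induced with 1 µM ATRA for 12-15 h, washed, then given inhibitor (0.0001-10 µM, ethanol stock) plus 0.001 µM [11,12-3H]-ATRA for 5 h. Media and cells extracted with ethyl acetate; metabolites measured by reverse-phase HPLC with radiometric detection; IC50 from dose-response curves.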

Cytochrome P450 26A1 [3] = molecular target: T1, Cytochrome P450 26A1; assay: Inhibition of ATRA-induced CYP26 in human T47D cells assessed as ATRA metabolism using [11.12-3H]-ATRA; type: functional, cell-based; procedure, shortened: as §2
MCF7 = assay: Growth inhibition of human MCF7 cells after 6 days by MTT assay; type: functional, cell-based; conditions: MCF7, 144 h
Procedure, shortened: (§3)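 MCF-7 (IMEM, 5% FBS) or T47D (RPMI 1640, 10% FBS) cells, 1 × 10^4 per well, adhered ~18 h, then exposed to 0.0001-10 µM drug (ethanol) for 6 days with media and drug renewed on day 4. MTT for 2 h, formazan dissolved in DMSO, A540. Triplicate wells, 2-3 experiments; IC50 by nonlinear regression.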

T47D = assay: Growth inhibition of human T47D cells after 6 days by MTT assay; type: functional, cell-based; conditions: 144 h; procedure, shortened: as §3
MDA-MB-231 = assay: Growth inhibition of human MDA-MB-231 cells after 6 days by MTT assay; type: functional, cell-based; conditions: MDA-MB-231, 144 h
LNCaP = assay: Growth inhibition of human LNCaP cells after 6 days by MTT assay; type: functional, cell-based; conditions: 144 h
Procedure, shortened: (§4)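 LNCaP cells (1 × 10^4) on poly-L-lysine-coated wells, attached 36 h; PC-3 cells (1 × 10^4), uncoated, attached 24 h; both in RPMI 1640. Treated with a concentration range of drug for 6 days, medium changed every 3 days. MTT read-out at 540 nm; IC50 by nonlinear regression from at least two experiments.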

PC-3 = assay: Growth inhibition of human PC3 cells after 6 days by MTT assay; type: functional, cell-based; conditions: PC-3, 144 h; procedure, shortened: as §4
[4] = molecular target: T2, Retinoic acid receptor alpha (Homo sapiens, UniProt P10276); assay: Displacement of [11,12-3H]ARTA from RARalpha
T2 sequence (P10276 whole entry): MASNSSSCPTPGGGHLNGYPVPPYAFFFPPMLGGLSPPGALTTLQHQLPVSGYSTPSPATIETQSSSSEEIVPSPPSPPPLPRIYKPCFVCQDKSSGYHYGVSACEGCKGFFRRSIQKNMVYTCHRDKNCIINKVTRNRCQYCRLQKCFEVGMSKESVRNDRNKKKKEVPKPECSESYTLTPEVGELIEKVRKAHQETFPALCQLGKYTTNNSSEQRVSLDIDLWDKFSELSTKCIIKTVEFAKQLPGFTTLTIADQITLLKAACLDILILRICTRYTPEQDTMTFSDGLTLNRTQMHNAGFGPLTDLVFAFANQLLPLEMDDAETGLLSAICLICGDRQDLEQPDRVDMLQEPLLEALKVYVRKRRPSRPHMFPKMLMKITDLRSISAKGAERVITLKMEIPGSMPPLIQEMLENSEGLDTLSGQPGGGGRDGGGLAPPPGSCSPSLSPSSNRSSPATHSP
Procedure, shortened: (§5)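 Recombinant S-Tag RARα, RARβ or RARγ fusion protein extracts (10-30 µg/mL total protein) in HEPES pH 7.9 binding buffer. Incubated with 1 nM [3H]all-trans-RA and 0-500 nM test compound for 3 h at 27 °C.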

[5] = molecular target: T3, Retinoic acid receptor beta (Homo sapiens, UniProt P10826); assay: Displacement of [11,12-3H]ARTA from RARbeta; procedure, shortened: as §5
T3 sequence (P10826 whole entry): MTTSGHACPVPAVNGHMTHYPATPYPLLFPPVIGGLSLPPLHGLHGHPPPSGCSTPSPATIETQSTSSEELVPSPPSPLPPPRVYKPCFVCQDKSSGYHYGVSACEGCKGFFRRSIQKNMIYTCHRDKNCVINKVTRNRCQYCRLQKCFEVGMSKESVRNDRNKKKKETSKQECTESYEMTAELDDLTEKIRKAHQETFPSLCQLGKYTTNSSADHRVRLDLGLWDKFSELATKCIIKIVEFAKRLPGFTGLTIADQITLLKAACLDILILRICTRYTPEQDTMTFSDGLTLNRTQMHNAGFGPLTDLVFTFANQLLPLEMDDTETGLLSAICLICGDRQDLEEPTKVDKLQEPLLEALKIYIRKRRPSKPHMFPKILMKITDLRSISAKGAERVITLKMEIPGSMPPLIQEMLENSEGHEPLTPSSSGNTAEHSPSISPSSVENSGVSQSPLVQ

[6] = Displacement of [11,12-3H]ARTA from RARgamma; set-up: species or system Homo sapiens
Procedure, shortened: as §5, with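 “°C. Nonspecific binding measured with a 200-fold excess of unlabeled RA; IC50 from dose-response curves, at least two experiments.” for “°C.”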

Cytochrome P450 26A1 [7] = molecular target: T1, Cytochrome P450 26A1; assay: Inhibition of ATRA-induced CYP26 in human T47D cell microsome assessed as ATRA metabolism using [11.12-3H]-ATRA; type: functional, microsomes; procedure, shortened: as §1
Cytochrome P450 26A1 [8] = molecular target: T1, Cytochrome P450 26A1; assay: Inhibition of ATRA-induced CYP26 in human MCF7 cells assessed as ATRA metabolism using [11.12-3H]-ATRA up to 10 uM; type: functional, cell-based
Procedure, shortened: (§6)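 Cells seeded at 1 × 10^6 per well and pretreated with 1 µM ATRA for 12-15 h to induce CYP26. After washing, they were incubated 5 h with inhibitor (0.0001-10 µM) plus 0.001 µM [11,12-3H]-ATRA; stocks were in 95% ethanol. […] IC50 was taken from dose-response curves.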

Cytochrome P450 26A1 [9] = molecular target: T1, Cytochrome P450 26A1; assay: Inhibition of ATRA-induced CYP26 in human T47D cells assessed as ATRA metabolism using [11.12-3H]-ATRA up to 10 uM; type: functional, cell-based; procedure, shortened: as §6

Row | Structure (SMILES) | IC50 [1] | IC50 (MDA-MB-231) | IC50 [4] | IC50 [5] | IC50 [6] | other results
1 | CC1=C(/C=C/C(C)=C/C=C/C(C)=C\C(=O)n2ccnc2)C(C)(C)CCC1n1ccnc1 (racemic) | 0.0575 µM | – | – | – | – | –
2 | CC1=C(/C=C/C(C)=C/C=C/C(C)=C/C(=O)n2ccnc2)C(C)(C)CCC1 | 0.0612 µM | 7 µM | > 1 µM | 0.5 µM | 0.5 µM | –
3 | COC(=O)/C=C(C)/C=C/C=C(C)/C=C/C1=C(C)[C@H](n2ccnc2)CCC1(C)C (stereo in doubt; (+)-5) | – | – | – | – | – | IC50 (Cytochrome P450 26A1 [3]): 6 µM; IC50 (Cytochrome P450 26A1 [7]): 0.8 µM
4 | CC1=C(/C=C/C(C)=C/C=C/C(C)=C/C(=O)Nc2ccc(O)cc2)C(C)(C)CCC1 [FENRETINIDE] | 31.9 µM | 7.7 µM | – | – | – | IC50 (MCF7): 0.15 µM; IC50 (LNCaP): 7.5 µM; IC50 (PC-3): 3.6 µM
5 | Clc1cccc(C(c2ccc3[nH]cnc3c2)n2ccnc2)c1 (centres undefined) [LIAROZOLE] | 6 µM | – | – | – | – | Activity (Cytochrome P450 26A1 [8]): Not Active; Activity (Cytochrome P450 26A1 [9]): Not Active

The remaining compounds from weak to strong by IC50 [1], led by results:

Row | IC50 [1] | IC50 (MDA-MB-231) | IC50 [4] | IC50 [5] | IC50 [6] | Structure (SMILES) | other results
6 | 0.0467 µM | – | 0.41 µM | 0.25 µM | 0.3 µM | CC1=C(/C=C/C(C)=C/C=C/C(C)=C/C(=O)O)C(C)(C)CCC1n1cnnc1 (racemic) | –
7 | 0.0437 µM | 6.3 µM | – | – | – | CC1=C(/C=C/C(C)=C/C=C/C(C)=C/C(=O)Nc2ccc(O)cc2)C(C)(C)CCC1n1ccnc1 (racemic) | Ki [1]: 0.00035 µM; IC50 (Cytochrome P450 26A1 [2]): 0.056 µM; IC50 (Cytochrome P450 26A1 [3]): 0.024 µM; IC50 (MCF7): 0.61 µM; IC50 (T47D): 0.57 µM; IC50 (LNCaP): 9 µM; IC50 (PC-3): 1.5 µM
8 | 0.0217 µM | – | – | – | – | COC(=O)/C=C(C)/C=C/C=C(C)/C=C/C1=C(C)C(n2cnnc2)CCC1(C)C (racemic) | –
9 | 0.00584 µM | – | > 1 µM | 1 µM | 0.7 µM | CC1=C(/C=C/C(C)=C/C=C/C(C)=C/C(=O)O)C(C)(C)CCC1n1cncn1 (racemic) | –
